Screens: PubChem BioAssay, several laboratories
Shown are actives, neighbours in structure and some others; about 4.2% of the full set was active somewhere.
Rad51 HR inh = blocks human Rad51 in homologous recombination. 0.085% of 200,000 active. inhibition, % at 10 µM. hRad51 DNA strand exchange, fluorescence dequenching;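 active = inhibition above 40% at the single screening dose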
Target sequence (Q06609 whole entry, looked up): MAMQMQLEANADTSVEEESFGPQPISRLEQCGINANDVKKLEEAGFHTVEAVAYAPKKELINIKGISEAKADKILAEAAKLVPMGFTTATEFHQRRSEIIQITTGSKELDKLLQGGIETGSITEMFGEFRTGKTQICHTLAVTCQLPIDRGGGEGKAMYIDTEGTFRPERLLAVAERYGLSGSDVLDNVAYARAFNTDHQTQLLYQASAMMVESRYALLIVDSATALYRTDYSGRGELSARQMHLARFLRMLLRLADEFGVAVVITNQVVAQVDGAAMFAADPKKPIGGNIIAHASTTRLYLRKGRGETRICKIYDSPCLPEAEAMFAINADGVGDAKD
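material = hRad51 filaments on single-stranded DNA | reagent = Donor/quencher-labelled 47-bp dsDNA substrate | compound = 10 µM final, single point | schedule = strand-exchange reaction 15 min at room temperature | measured by = fluorescein emission 520 nm, excitation 485 nm | read-out basis = % inhibition versus plate control and blank means | benchmarks = plate controls and plate blanks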
Autophagy HCS = modulators of autophagy. AID 463193. 0.98% of 190,000 active. MEF GFP-LC3 puncta imaging; test concentration mostly 10 µM. calls only at 10 µM (by protocol);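 active = percentage of spot-positive cells more than 3 SD above its plate mean, without a fluorescence outlier flag or 80% toxicity; inconclusive = no clear call, values can overlap the other calls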
WT yeast gro inh = growth inhibition of WT yeast, mitochondrial fusion screen; mitochondrial fusion phenotypic screen, WT strain; 2.1% of 190,000 active; inhibition, % at 10 µM; AID 1362; in the data active = inhibition above about 58%; tested in S. cerevisiae
Ins promoter up = MIN6 insulin promoter up-regulation | z-score at 5 µM | MIN6 insulin promoter-GFP reporter, high-content imaging; active compounds read high | 0.3% of 190,000 active | AID 1625;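 active = z-score above 3 at 5 µM with at least 500 cells counted in the well; inconclusive = wells under 500 cells, flagged as cytotoxic or low count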
Cl transport mod = KCC2 (human) Cl- transport modulation | Q9H2X9 | AID 1456 | B-score of Tl+ flux slope (higher = more flux/activation; lower = inhibition) at 10 µM | 2.2% of 190,000 active | KCC2 cells, thallium flux FluoZin-2 fluorescence;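 active = thallium flux slope and its plate-corrected score both differing from the plate sample mean at a set confidence after two filtering rounds, in either direction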;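 note: slope of fluorescence scaled to starting intensity during 10 to 20 s after thallium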
SKKanGAS inh = inhibitors of SKKanGAS S. pyogenes growth in kanamycin (SK-promoter or general growth effect); BacTiter-Glo, 6 h; inhibition, % at 7.5 µM; 1.3% of 300,000 active; AID 1662;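 active = mean replicate score, as percent of positive control median, at least 50; inconclusive = mean below 50 but one replicate at or above 50; inactive = mean and every replicate below 50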;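 note: strain carries kanamycin resistance gene driven by streptokinase promoter and grows in 40 µg/ml kanamycin; loss of luminescence reflects streptokinase promoter inhibition or plain growth inhibition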
A number is an active result; i = inactive; ? = inconclusive; nt = no result shown.

SMILES	Rad51 HR inh	Autophagy HCS	WT yeast gro inh	Ins promoter up	Cl transport mod	SKKanGAS inh
COc1cccc(C2=NOC(C(=O)N3CCC4(CC3)OCCO4)C2)c1 (stereo unspecified)	87	i	i	i	i	i
CCCCn1c(O)c(C(C)=Nc2ccc(OCC)cc2)c(=O)[nH]c1=O	i	i	i	i	nt	65
c1ccc(CNc2c3c(nc4ccccc24)CCC3)cc1	i	nt	nt	i	i	i
O=C1C(=O)c2ccccc2-c2ccccc21	i	i	97	?	i	86
CCCCCCCCCOc1ccc2[nH]cc(CCN)c2c1	i	nt	97	?	i	nt
CCC(C)(C)n1nnnc1C(c1cccs1)N1CC=C(c2ccc(F)cc2)CC1 (stereo unspecified)	i	i	72	i	nt	i
OC(CN1CCCCC1)c1c[nH]c2ccccc12 (stereo unspecified)	nt	nt	nt	nt	nt	i
CCn1nc(-c2ccccc2)nc2c(=O)n(C)c(=O)nc1-2	i	i	i	?	i	95
COc1ccc(CCNCc2cccn2C)cc1OC	nt	nt	nt	nt	nt	i
COc1ccc(NC(=O)c2cn(CCC#N)nc2-c2ccc(OC)c(OC)c2)cc1	nt	nt	nt	nt	nt	i
COc1ccc(/C=C/C(=O)c2c(O)n(CCC3=CCCCC3)c(=O)[nH]c2=O)cc1	i	i	i	i	i	58
CC1Oc2cc3c(-c4c(O)cc(O)c5c(O)c6c(cc45)OC(C)C(C)C6=O)c(O)cc(O)c3c(O)c2C(=O)C1C (stereo unspecified)	i	nt	nt	i	i	107
CC(C)OC1CCCC(O)C1CC(=O)O (stereo unspecified)	i	nt	nt	i	i	i
CCCCCn1c(=O)c(C(=O)NCc2ccc(Cl)cc2)c(O)c2ccccc21	nt	nt	nt	nt	nt	i
O=c1[nH]c(=O)n(-c2cccc3ccccc23)c(O)c1/C=N/N1CCCCCC1	i	nt	nt	i	i	i
CCn1cc(CN2CCCC(C(=O)c3sccc3C)C2)cn1 (stereo unspecified)	i	i	i	i	i	i
O=C(N/N=C/c1c(O)n(CCC2=CCCCC2)c(=S)[nH]c1=O)c1ccccc1	i	i	i	nt	i	97
OCCNc1c2c(nc3ccccc13)CCCC2	i	i	65	i	i	i
CCOC(=O)c1c(N)n(Cc2ccc(OC)cc2)c2nc3ccccc3nc12	i	i	i	nt	i	i
CCOP(=S)(NN(Cc1ccccc1)C(=O)c1ccccc1)OCC	i	i	i	i	i	i
O=C(C1CC(c2ccc(Cl)c(Cl)c2)=NO1)N1CCC2(CC1)OCCO2 (stereo unspecified)	i	i	i	i	i	i
Cc1ccc(-n2cc(CNC(C)Cc3cnccn3)c(-c3cccc(C)c3)n2)cc1 (stereo unspecified)	i	i	66	i	nt	i
CN1CCN2c3ccc(N)cc3CC3(C(=O)NC(=O)NC3=O)C2C1 (stereo unspecified)	i	nt	nt	nt	i	i
CN(C)c1ccc2c(c1)N=C(c1ccco1)OP2(=S)N1CCOCC1 (stereo unspecified)	i	i	i	i	i	i
Fc1ccc(C2=CCN(C(c3cccs3)c3nnnn3CCc3ccccc3)CC2)cc1 (stereo unspecified)	i	i	i	i	i	i
SMILES	Rad51 HR inh	Autophagy HCS	WT yeast gro inh	Ins promoter up	Cl transport mod	SKKanGAS inh
Clc1ccccc1Nc1ncnc(-n2cccc2)n1	i	i	i	nt	i	i
O=c1[nH]c2ccccc2n1C1CCN(CCCC(c2ccc(F)cc2)c2ccc(F)cc2)CC1	i	i	70	nt	i	i
COC(=O)c1c(N)n(Cc2ccc(OC)cc2)c2nc3ccccc3nc12	i	i	71	i	i	nt
O=C(N/N=C/c1c(O)n(CCC2=CCCCC2)c(=O)[nH]c1=O)c1ccccc1	i	i	i	i	i	62
O=c1c2ccccc2nc(CNCc2ccco2)n1-c1ccc(F)cc1	i	i	i	i	i	i
O=c1[nH]c(=S)n(CCC2=CCCCC2)c(O)c1C=NCc1cccnc1	i	i	i	i	i	i
CCCNC1=C(C)C(=O)C2=C(C1=O)C(COC(N)=O)[C@]1(OC)C3NC3CN21 (stereo partly specified)	i	nt	nt	nt	i	109
O=C1CCCN1CC#CCN1CCCC1	i	nt	nt	i	i	i
CNC(=O)Oc1ccc(N(C)C)cc1C(C)C	i	nt	nt	i	i	i
COc1ccc2[nH]cc(CCN)c2c1	i	i	i	i	i	nt
CC(C)N1OC2CC1c1nc3ccccc3n1C2 (stereo unspecified)	i	nt	nt	nt	i	i
